This is a sample that favours compounds with a hit; in the whole collection about 2.1% have one here.
Xi reactivation: reactivates the inactive X chromosome in mouse fibroblasts | XiGFP mouse fibroblasts, % GFP-positive cells imaging, 3 d; cells co-treated with 5-aza-dC sensitizer; scaled so ellipticine positive control = 100% | activation, % at 7.58 µM | 0.055% of 360,000 active | AID 743238;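 active means mean normalized replicate activation at least 10% and every replicate at or above 10%; inconclusive means only one of the two criteria met; inactive means mean below 10% and not all replicates reach 10%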
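Material: XiGFP fibroblasts, SV40-immortalized. Buffer or medium: DMEM plus 5-aza-dC sensitizer. Compound: single concentration per compound, delivered by pin transfer. Times: 3 days compound exposure. Controls: ellipticine 6 µM.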
EWS-Fli block: inhibitors of EWS/Fli oncoprotein transcriptional activity | inhibition, % at 12.6 µM | AID 651661 | A673 NR0B1-luciferase reporter, viability-normalised | 0.67% of 350,000 active;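 active means mean inhibition of at least 50% after viability correction, with every replicate also passing that limit; inconclusive means mean reaches 50% but only one of two replicates passes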;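 further: firefly luciferase signal divided by Alamar Blue viability fluorescence both relative to DMSO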
PGC1a acetyl inh: modulators of PGC1a acetylation | U2OS PGC1a acetylation, AlphaScreen anti-acetyl-lysine; with virally co-expressed GCN5 acetyltransferase | inhibition, % at 15.6 µM | 0.17% of 350,000 active | AID 651687;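 active means every replicate shows inhibition of at least 40%; inconclusive means mean inhibition at least 40% but some replicate below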
AF4-AF9 inh: MLL-AF4/AF9 protein interaction inhibition; P42568; AlphaScreen, biotin-AF4 peptide binding to FLAG-AF9; inhibition, % at 10 µM; 0.47% of 350,000 active;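 active means every replicate reaching a set inhibition limit, whatever the replicate mean, cut at about 25% in these data; inconclusive means mean inhibition reaches that limit but some replicates miss it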
Target sequence (P42568 whole entry, looked up): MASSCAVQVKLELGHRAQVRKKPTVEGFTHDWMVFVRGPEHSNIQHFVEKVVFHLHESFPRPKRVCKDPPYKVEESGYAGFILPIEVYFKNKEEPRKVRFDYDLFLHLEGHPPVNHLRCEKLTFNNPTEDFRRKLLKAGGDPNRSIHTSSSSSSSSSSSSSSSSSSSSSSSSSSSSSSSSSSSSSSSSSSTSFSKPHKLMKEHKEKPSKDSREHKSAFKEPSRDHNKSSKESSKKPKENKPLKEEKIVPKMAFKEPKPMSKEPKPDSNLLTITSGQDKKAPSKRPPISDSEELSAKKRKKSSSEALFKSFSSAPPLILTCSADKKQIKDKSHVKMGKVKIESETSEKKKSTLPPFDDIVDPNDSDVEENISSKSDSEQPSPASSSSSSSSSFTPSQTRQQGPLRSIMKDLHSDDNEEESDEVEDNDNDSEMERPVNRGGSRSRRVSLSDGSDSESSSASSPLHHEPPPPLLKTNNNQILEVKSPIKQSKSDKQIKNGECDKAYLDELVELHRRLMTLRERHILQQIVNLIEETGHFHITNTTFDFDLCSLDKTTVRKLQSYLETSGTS
INS-1E GSIS act: GLuc luminescence reporter in INS-1E cells, primary screen for activators of glucose-dependent secretion of insulin; INS-1E GLuc reporter insulin secretion, 2-3 h; activation, % at 16.6 µM; 0.61% of 370,000 active;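 active means lowest replicate activation of at least 40%, so every replicate reaches that level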
PAX8 reporter: PAX8 transcriptional activity inhibition. 1.2% of 360,000 active. RMG-I TPO-luciferase reporter, SteadyGlo, 24 h. inhibition, % at 12.6 µM;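 active means mean replicate inhibition at least 60% with every replicate also reaching 60%; inconclusive means only one of the two criteria is met; inactive means mean below 60% and not all replicates reaching 60%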;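 further: luciferase light reporting Pax8 driven TPO promoter activity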
Large screens that a line does not name were inactive.

COC(=O)C12OCC34C(CC5C(C)=C(O)C(=O)CC5(C)C3C(O)C1O)OC(=O)C(OC(=O)/C=C(\C)C(C)C)C24 (stereo not given)	PGC1a acetyl inh 86, PAX8 reporter 96
CCOc1cc2c(cc1OCC)-n1cccc1C(c1cccc(F)c1)NC2 (stereo not given)	AF4-AF9 inh 26
CC(=O)OC1C(=O)OCC23CCC4(C)OC4C2OC2CC(OC(=O)C=CC=CC(=O)OCCC1C)C3(C)C21CO1 (stereo not given)	PAX8 reporter 103.2 (no result: PGC1a acetyl inh, INS-1E GSIS act)
O=C(Cc1ccccn1)N1CCCCN2[C@H](C1)[C@@H](c1ccc(Br)cc1)[C@@H]2CO	none
Cc1[nH]c2ccc(OC(F)(F)F)cc2c1CCNCc1ccc(Cl)cc1	INS-1E GSIS act 214
CCOc1cc2c(cc1OCC)-n1cccc1C(c1ccc(C)cc1C)NC2 (stereo not given)	AF4-AF9 inh 26 (no result: PGC1a acetyl inh)
NC(=O)c1cc([N+](=O)[O-])cc([N+](=O)[O-])c1	none (no result: INS-1E GSIS act)
CC(=O)OC(C)(C)/C=C/C(=O)C(C)(O)C1[C@H](O)C[C@@]2(C)C3CC=C4C(CC[C@@H](O)C4(C)C)[C@]3(CO)C(=O)C[C@]12C (stereo not given in full)	PAX8 reporter 112.1 (no result: PGC1a acetyl inh)
COc1ccc(-c2ccc([C@@H]3[C@@H](CO)N4CCCCN(C(=O)Cc5ccccc5)C[C@H]34)cc2)cc1	PAX8 reporter 119.3 (no result: EWS-Fli block, AF4-AF9 inh)
CCOc1cc2c(cc1OCC)-n1cccc1C(c1ccc(OC)c(O)c1)NC2 (stereo not given)	none
CC(=NCCc1ccccc1)c1c(O)[nH]c(=O)[nH]c1=O	none (no result: INS-1E GSIS act)
C=CCn1c(O)c(/C=C2/C=CC=N2)c(=O)[nH]c1=O	none
CC[C@@]1(O)C(=O)OCc2c1cc1n(c2=O)Cc2cc3c(NC(=O)CN)cccc3nc2-1	EWS-Fli block 56, PAX8 reporter 99 (no result: PGC1a acetyl inh)
CCCCn1c(O)c(/C=C2/C=CC=N2)c(=O)[nH]c1=O	INS-1E GSIS act 56
COC(=O)[C@H]1[C@H](CO)[C@H]2Cn3c(ccc(-c4ccncc4)c3=O)[C@@H]1N2S(=O)(=O)c1ccccc1F	none (no result: PGC1a acetyl inh)
CC(=NC(C)c1ccccc1)c1c(O)[nH]c(=O)[nH]c1=O (stereo not given)	INS-1E GSIS act 104 (no result: Xi reactivation, EWS-Fli block, AF4-AF9 inh, PAX8 reporter)
C=CCSc1nc2c(c(-c3ccsc3)c1C#N)CN(C)CC2	INS-1E GSIS act 45.6
CCOc1cc2c(cc1OCC)-n1cccc1C(c1cc(OC)ccc1F)NC2 (stereo not given)	AF4-AF9 inh 27
CC(C)c1ccc(N2C(=O)NC(=O)/C(=C\C=C\c3ccco3)C2=O)cc1	EWS-Fli block 74 (no result: PGC1a acetyl inh)
CCN1[C@@H]2Cn3c(ccc(-c4cccc(OC)c4)c3=O)[C@H]1[C@@H](C(=O)OC)[C@@H]2CO	none (no result: PGC1a acetyl inh)
CCC1(OC(=O)CN)C(=O)OCc2c1cc1n(c2=O)Cc2cc3ccccc3nc2-1 (stereo not given)	PGC1a acetyl inh inconclusive (no result: Xi reactivation, EWS-Fli block, AF4-AF9 inh, PAX8 reporter)
CC(C)CC#Cc1ccc([C@H]2[C@@H](CO)N3CCCCN(C(=O)Cc4ccccn4)C[C@H]23)cc1	none
COC(=O)[C@@H]1[C@@H](CO)[C@@H]2Cn3c(ccc(C4=CCCCC4)c3=O)[C@H]1N2CC1CCCC1	none (no result: PGC1a acetyl inh, PAX8 reporter)
COc1ccc(CCNC2(C#N)CCCCC2)cc1OC	PGC1a acetyl inh 84 (no result: INS-1E GSIS act)
CCOc1ccc(-c2cc(C)[n+](CCO)c(-c3ccc(OCC)cc3)c2)cc1	PAX8 reporter 92 (no result: PGC1a acetyl inh)
CC=Cc1ccc2n(c1=O)C[C@@H]1[C@@H](CO)[C@H](C(=O)N(C)C)[C@H]2N1C (mixture of isomers)	none (no result: PGC1a acetyl inh, PAX8 reporter)
C=C1C(C)C2C(Cc3ccccc3)NC(=O)C23OC(=O)/C=C/C(O)CCCC(C)C/C=C/C3C1O (stereo not given)	PAX8 reporter 92.9
CC(=O)OC(C)(C)/C=C/C(=O)[C@](C)(O)[C@H]1[C@H](O)C[C@@]2(C)[C@@H]3CC=C4[C@H](C[C@H](O)C(=O)C4(C)C)[C@]3(C)C(=O)C[C@]12C	PGC1a acetyl inh 88.1 (no result: Xi reactivation, EWS-Fli block, AF4-AF9 inh, INS-1E GSIS act, PAX8 reporter)
COC(=O)[C@@H]1[C@@H](CO)[C@@H]2Cn3c(ccc(-c4cccc(F)c4)c3=O)[C@H]1N2C(=O)CC1CC1	none (no result: PGC1a acetyl inh, PAX8 reporter)
CC(=O)OC[C@]12CCC(C)=C[C@H]1O[C@@H]1[C@H](O)[C@@H](OC(C)=O)[C@@]2(C)[C@]12CO2	EWS-Fli block 55.5, PGC1a acetyl inh 85.5 (no result: Xi reactivation, PAX8 reporter)
O=C(O)[C@@H]1[C@@H](CO)[C@@H]2Cn3c(ccc(-c4ccccc4)c3=O)[C@H]1N2CC1CCCCC1	none (no result: PGC1a acetyl inh)
COC(=O)C1=C(c2cc3ccccc3o2)C[C@@H]2CC[C@H]1N2C(=O)N1CCCCC1	EWS-Fli block 58.2 (no result: AF4-AF9 inh)
CC(=O)OC(C)(C)/C=C/C(=O)C(C)(O)C1C(O)CC2(C)C3CC=C4C(CC(O)C(=O)C4(C)C)C3(C)C(=O)CC12C (stereo not given)	PGC1a acetyl inh 70.3, PAX8 reporter 108.4
O=C(Cc1ccccn1)N1CCCCN2[C@@H](CO)[C@@H](c3ccc(-c4ccc(F)cc4)cc3)[C@@H]2C1	PAX8 reporter 89.2
C[CH2][Hg][S]c1ccccc1C(=O)O	PAX8 reporter 109 (no result: INS-1E GSIS act)
Oc1ccc(-[n+]2c(-c3ccccc3)cc(-c3ccccc3)cc2-c2ccccc2)cc1	AF4-AF9 inh inconclusive, PAX8 reporter 90.2 (no result: PGC1a acetyl inh)
C/C=C(\C)C(=O)N[C@@H](c1ccccc1)[C@@H](O)C(=O)O[C@H]1C[C@@]2(O)[C@@H](OC(=O)c3ccccc3)C3[C@](C)(C(=O)[C@H](OC(C)=O)C(=C1C)C2(C)C)[C@@H](O)C[C@H]1OC[C@@]31OC(C)=O (stereo not given in full)	EWS-Fli block 58 (no result: Xi reactivation, INS-1E GSIS act, PAX8 reporter)
O=C(c1ccc(CNS(=O)(=O)c2ccccc2)cc1)N1CCC2(CC1)OCCO2	none (no result: Xi reactivation, EWS-Fli block, AF4-AF9 inh, INS-1E GSIS act, PAX8 reporter)
Clc1ccc(C[n+]2c(-c3ccccc3)cc(-c3ccccc3)cc2-c2ccccc2)cc1	PAX8 reporter 97.3
CCN1[C@@H]2c3ccc(-c4ccc(OC)cc4)c(=O)n3C[C@H]1[C@H](CO)[C@H]2C(=O)OC	none (no result: PGC1a acetyl inh, PAX8 reporter)
C[C@H]1CN([C@@H](C)CO)C(=O)c2c(c3ccccc3n2C)-c2ccccc2CO[C@@H]1CN(C)C(=O)Oc1ccccc1	none
O=C(Cc1cccnc1)N1CCCCN2[C@H](C1)[C@@H](c1ccc(C#CC3CC3)cc1)[C@@H]2CO	none (no result: Xi reactivation, INS-1E GSIS act)
O=C(Cc1ccccn1)N1CC2(C1)[C@@H](c1ccccc1)[C@@H](CO)N2Cc1ccccn1	none
C(=NN1CCCCCC1)c1c[nH]c2ccccc12	none
C=C1C(=O)O[C@@H]2C[C@@H](C)[C@@H]3C=CC(=O)[C@@]3(C)[C@@H](O)[C@H]12	EWS-Fli block 58, PGC1a acetyl inh 47, PAX8 reporter 112
COc1ccc(OC(=O)N(C)C[C@@H]2OCc3ccccc3-c3c(n(C)c4ccccc34)C(=O)N([C@@H](C)CO)C[C@H]2C)cc1	none
